Published values pooled from the literature.
Each line is one published result; the experiments were not run side by side.
Target: Membrane-associated tyrosine- and threonine-specific cdc2-inhibitory kinase (PKMYT1, Homo sapiens, UniProt Q99640)
Residues used in one study (Q99640 1-499): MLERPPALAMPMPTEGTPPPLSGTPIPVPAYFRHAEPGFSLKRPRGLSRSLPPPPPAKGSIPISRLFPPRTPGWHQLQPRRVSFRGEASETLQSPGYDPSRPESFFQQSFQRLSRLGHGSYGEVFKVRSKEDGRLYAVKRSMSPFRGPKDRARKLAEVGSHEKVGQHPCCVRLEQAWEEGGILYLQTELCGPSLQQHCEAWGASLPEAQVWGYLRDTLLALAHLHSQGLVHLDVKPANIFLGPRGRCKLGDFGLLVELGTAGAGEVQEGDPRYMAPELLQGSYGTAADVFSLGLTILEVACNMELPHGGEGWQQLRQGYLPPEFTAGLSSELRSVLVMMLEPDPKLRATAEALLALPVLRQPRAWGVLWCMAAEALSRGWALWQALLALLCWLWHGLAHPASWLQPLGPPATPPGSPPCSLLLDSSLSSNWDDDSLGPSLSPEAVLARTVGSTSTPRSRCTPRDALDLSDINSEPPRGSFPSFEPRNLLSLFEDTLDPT

CN(c1nccc(-c2cnn3ncccc23)n1)C1CC1  remaining binding (binding; 1 µM): 88%
COc1cc(-c2cn(C3CCc4c(F)cccc4N(CC(F)(F)F)C3=O)nn2)ccc1-n1cnc(C)c1 (centres unmarked)  remaining binding (cell-free assay; competition with immobilised ligand; 1 µM): 100%
CN(C)c1ncc(F)c(-c2cnn3ncccc23)n1  remaining binding (binding; 1 µM): 97%
O=C1CCc2cc(Nc3cc(OC4CCOCC4)c([N+](=O)[O-])cc3Cl)ccc2N1  remaining binding (cell-free assay; competition with immobilised ligand; 1 µM): 79%
N[C@H]1CCN(c2nccc(-c3cnn4ncccc34)n2)C1  remaining binding (binding; 1 µM): 91%
Cc1cnc(Nc2ccc(C(=O)N3CCC(N4CCCC4)CC3)cc2)nc1-c1cc2ccccc2s1  remaining binding (binding; competition with immobilised ligand; 1 µM): 80%
NS(=O)(=O)c1cc(NC(=O)Cc2ccccc2)ccc1Oc1cccc(Cl)c1  remaining binding (cell-free assay; competition with immobilised ligand; 1 µM): 96%
C[C@H]1CCN(c2nccc(-c3cnn4ncccc34)n2)C1  remaining binding (binding; 1 µM): 100%
O=C(NCCCN1CCOCC1)c1ccc(Nc2nccc(-c3cc4ccccc4s3)n2)cc1  remaining binding (binding; competition with immobilised ligand; 1 µM): 84%
CS(=O)(=O)N1CCCC(NC(=O)[C@H](CCC2CCCCC2)NC(=O)c2ccc(CNC(=O)c3cnc4ccccn34)cc2)C1 (some centres unmarked)  remaining binding (cell-free assay; competition with immobilised ligand; 0.1 µM): 100%
COc1ncc2cc3ccccc3nc2c1C#N  remaining binding (cell-free assay; competition with immobilised ligand; 5 µM): 100%
O=C(Nc1cccnn1)N1CC(C/C=C/c2cncc(Oc3ccc(C(F)(F)F)cn3)n2)C1  remaining binding (cell-free assay; competition with immobilised ligand; 1 µM): 100%
O=C(c1ccc(Nc2ncc(Cl)c(-c3cc4ccccc4s3)n2)cc1)N1CCC(N2CCCC2)CC1  remaining binding (binding; competition with immobilised ligand; 1 µM): 87%
COc1ccnn2ncc(-c3ccnc(N(C)C)n3)c12  remaining binding (binding; 1 µM): 100%
CNC(=O)[C@@H]1CC[C@@H](n2c(-c3ccc4cnccc4c3)nc3ccc(C(=O)NCc4cccc(C(N)=O)c4)cc32)C1  remaining binding (binding; competition with immobilised ligand; 1 µM): 100%
c1cncc(-c2cccc(Nc3nccc(NC4CCCCC4)n3)c2)c1  remaining binding (binding; competition with immobilised ligand; 10 µM): 96%
CN(CCCC(F)(F)F)c1nccc(-c2cnn3ncccc23)n1  remaining binding (binding; 1 µM): 93%
CCOC(=O)c1cc2cc(-c3cc(C(=O)NCc4ccc(C(=O)O)cc4)nn3C)ccc2[nH]1  remaining binding (cell-free assay; competition with immobilised ligand; 0.1 µM): 100%
O=C(Nc1c[nH]nc1C(=O)NC1CCNCC1)c1cc(F)cc(F)c1  remaining binding (binding; competition with immobilised ligand; 1 µM): 83%
COc1cnc(Nc2cccc(S(N)(=O)=O)c2)nc1N1CCN(c2ccccc2)C(=O)C1  remaining binding (binding; competition with immobilised ligand; 1 µM): 86%
